Values after ≈ are worked out from the molar mass of the structure shown.

In data set [1] the test system is Mycobacterium tuberculosis. The data set can be described thus: Antimicrobial activity against Mycobacterium tuberculosis H37Rv ATCC 27294 infected in mouse J774 cells assessed as log reduction in bacterial burden at 10 times lower MIC measured 7 days postinfection relative to control. The format is functional. In outline:
(§1)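 Macrophages infected with H37Rv and treated at three concentrations 10-fold apart, chosen from the primary-screen H37Rv data. The middle concentration brackets the reported MIC, with the others ten-fold below and ten-fold above it. Read-out is log-reduction of intracellular bacterial burden.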

The subject of data set [2] is J774. Put plainly: Cytotoxicity against mouse J774 cells assessed as cell viability at MIC by MTT assay relative to control. In kind it is cell-based.
The subject of data set [3] is Mycobacterium tuberculosis. Put plainly: Antimicrobial activity against Mycobacterium tuberculosis H37Rv ATCC 27294 infected in mouse J774 cells assessed as log reduction in bacterial burden at 10 times MIC measured 7 days postinfection relative to control. The format is functional. In outline: as §1
In data set [4] the test system is Mycobacterium tuberculosis. The data set can be described thus: Antimicrobial activity against Mycobacterium tuberculosis H37Rv ATCC 27294 infected in mouse J774 cells assessed as growth inhibition at 10 times lower MIC measured 7 days postinfection. The format is functional. An outline of the steps: as §1
Data set [5] relates to Mycobacterium tuberculosis. Put plainly: Antimicrobial activity against Mycobacterium tuberculosis H37Rv ATCC 27294 infected in mouse J774 cells assessed as log reduction in bacterial burden at MIC measured 7 days postinfection relative to control. In kind it is functional. In outline:
as §1

Data set [6] relates to Mycobacterium tuberculosis. The data set can be described thus: Ratio of MIC for Mycobacterium tuberculosis H37Rv SRI 1345 to MIC for non-replicating Mycobacterium tuberculosis H37Rv SRI 1345. In kind it is functional. An outline of the steps:
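Non-replicating bacilli tested by Low Oxygen Recovery Assay (LORA); ratio computed as MIC H37Rv / LORA MIC.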

Data set [7] concerns J774. The data set can be described thus: Cytotoxicity against mouse J774 cells assessed as cell viability at 10 times lower MIC by MTT assay relative to control. The format is cell-based. Background: Tetrazolium assays rely on reduction of a dye to a coloured formazan, in cell work by metabolically active cells.
Data set [8] relates to Mycobacterium tuberculosis. Put plainly: Antimicrobial activity against Mycobacterium tuberculosis H37Rv ATCC 27294 infected in mouse J774 cells assessed as log reduction in bacterial burden at 10 times lower MIC measured 7 days postinfection relative to rifampicin. In kind it is functional. In outline:
as §1

Data set [9] concerns Mycobacterium tuberculosis. The data set can be described thus: Antimicrobial activity against Mycobacterium tuberculosis H37Rv SRI 1345 assessed as inhibition of visual growth after 18 to 24 hrs. In kind it is functional. The following applies: read-out: MBC99.9.
For data set [10], the system named is Mycobacterium tuberculosis. The data set can be described thus: Antimicrobial activity against non-replicating Mycobacterium tuberculosis H37Rv SRI 1345 assessed as inhibition of visual growth incubated for 7 days under anaerobic condition by low oxygen recovery assay. In kind it is functional. To be noted: H37Rv SRI 1345, 168 h.
Data set [11] relates to Mycobacterium tuberculosis. Put plainly: Antimicrobial activity against Mycobacterium tuberculosis H37Rv SRI 1345 after 7 days. To be noted: H37Rv SRI 1345, 168 h. In kind it is functional. In outline: (§2)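 MIC in µg/mL, retested on susceptible H37Rv (SRI 1345) in the same panel as single-drug-resistant strains: isoniazid-, rifampin- and ofloxacin-resistant. Percent inhibition recorded at the MIC concentration. Ratio taken as MIC H37Rv / MIC resistant strain.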

Data set [12] concerns Mycobacterium tuberculosis. The data set can be described thus: Antimicrobial activity against Mycobacterium tuberculosis H37Rv ATCC 27294 incubated for 7 days by BacTiter-Glo cell viability assay. The format is functional, organism-based.
Data set [13] concerns J774. Put plainly: Cytotoxicity against mouse J774 cells assessed as cell viability at 10 times MIC by MTT assay relative to control. The format is cell-based.
The subject of data set [14] is Mycobacterium tuberculosis. The data set can be described thus: Antimicrobial activity against Mycobacterium tuberculosis H37Rv SRI 1345 assessed as growth inhibition at MIC after 7 days. The format is functional. In outline:
as §2

Data set [15] has as its system Mycobacterium tuberculosis. The data set can be described thus: Ratio of MBC for Mycobacterium tuberculosis H37Rv SRI 1345 to MIC for Mycobacterium tuberculosis H37Rv SRI 1345. The format is functional. In outline:
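MBC read from colony-forming unit counts; ratio computed as MBC / MIC against H37Rv.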

The mark [16] stands for this setting: H37Rv ATCC 27294, BacTiter-Glo, 168 h.

For orientation: MIC means the least concentration at which growth counts as inhibited. As a reminder, the IC50 is the concentration at which inhibition is half-maximal. The term IC90 denotes the concentration at which the effect reaches the 90% level. For `COC(=O)c1c(C(F)(F)F)[n+]([O-])c2ccc(N3CCN(c4ccc(F)cc4)CC3)cc2[n+]1[O-]`, the “log reduction in bacterial burden” value in data set [1] is recorded as 1.43; in data set [3], 3.86; in data set [5], 1.41. Also, the Activity in data set [2] amounted to 64%; in data set [7], 60%; in data set [13], 47%. Also, the “growth inhibition (GI)” value in [4] is reported as greater than 90%; in data set [14], 78%. The results for the Ratio in [6] and in data set [15] were 4 and 2.6, respectively. For the same compound, the “Log reduction in bacterial burden relative to rifampicin” value in [8] stood at 3. Moreover, the MBC in data set [9] turned out to be 4 µg/mL (≈ 8.58 µM). The MIC amounted to 0.375 µg/mL (≈ 0.804 µM) in data set [10]; 1.5 µg/mL (≈ 3.22 µM) in [11]; 1.6 µM (≈ 0.746 µg/mL) in data set [12] (H37Rv ATCC 27294, 168 h). This compound registered an IC50 in data set [12] (setting [16]) of 0.5 µM. The same compound had a concentration for an effect of 90% (IC90) in [12] (setting [16]) of 0.8 µM.

The record behind these values is ChEMBL document CHEMBL3792280, “Design and synthesis of novel quinoxaline derivatives as potential candidates for treatment of multidrug-resistant and latent tuberculosis” (Bioorg Med Chem Lett, 2016).
